{"source": "ChEMBL document CHEMBL3244396", "about": "“Synthesis and antileukemic activity of 5-substituted 2,3-dihydro-6,7-bis(hydroxymethyl)-1H-pyrrolizine diesters” (J Med Chem, 1977)", "key": {"[1]": {"test": "Cytotoxicity against human 9KB cells treated as ethanol solution", "type": "functional", "settings": "read-out: ED50 (the source's name)", "in_short": "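Compound applied as an ethanol solution; activity read out as ED50 under the general screening protocol.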"}, "[2]": {"tested_on": "L1210", "test": "Antileukemic activity against mouse L1210 cells allografted in female BDF1 mouse assessed as change in body weight at 50 mg/kg, ip administered daily for 9 days as Klucel suspension starting 24 hrs after tumor inoculation", "type": "functional", "settings": "route intraperitoneal", "in_short": "(§1)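 Ascitic fluid carrying L1210 cells was inoculated ip. Compound was given ip as a Klucel (hydroxypropylcellulose) suspension in nine daily doses, starting 24 h after inoculation. Body-weight difference (treated minus control) was recorded on day 5. Survival was scored as %T/C of mean survival time.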"}, "[3]": {"tested_on": "L1210", "test": "Antileukemic activity against mouse L1210 cells allografted in female BDF1 mouse assessed as change in body weight at 100 mg/kg, ip administered daily for 9 days as Klucel suspension starting 24 hrs after tumor inoculation", "type": "functional", "settings": "route intraperitoneal", "in_short": "as §1"}, "[4]": {"tested_on": "L1210", "test": "Antileukemic activity against mouse L1210 cells allografted in female BDF1 mouse assessed as change in body weight at 200 mg/kg, ip administered daily for 9 days as Klucel suspension starting 24 hrs after tumor inoculation", "type": "functional", "settings": "route intraperitoneal", "in_short": "as §1"}, "[5]": {"tested_on": "L1210", "test": "Antileukemic activity against mouse L1210 cells allografted in female BDF1 mouse assessed as host mean survival time at 100 mg/kg, ip administered daily for 9 days as Klucel suspension starting 24 hrs after tumor inoculation relative to control", "type": "functional", "settings": "route intraperitoneal", "in_short": "(§2)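 L1210 leukemia given as an ascitic fluid cell inoculum, ip, to mice of the strain and sex in each line. Test material was given ip for nine daily doses starting 24 h after inoculation, in a Klucel (hydroxypropylcellulose) suspension. Read-out is mean survival time as %T/C versus controls, with >125 taken as significant.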"}, "[6]": {"tested_on": "L1210", "test": "Antileukemic activity against mouse L1210 cells allografted in female BDF1 mouse assessed as host mean survival time at 50 mg/kg, ip administered daily for 9 days as Klucel suspension starting 24 hrs after tumor inoculation relative to control", "type": "functional", "settings": "route intraperitoneal", "in_short": "as §2"}, "[7]": {"tested_on": "Mus musculus", "test": "Toxicity in female BDF1 mouse allografted with mouse L1210 cells assessed as animal survival at 200 mg/kg, ip administered daily for 9 days as Klucel suspension starting 24 hrs after tumor inoculation measured on fifth day", "type": "organism-based", "set-up": "dose 200 mg/kg, route intraperitoneal", "settings": "in vivo", "in_short": "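L1210 leukemia passaged as ascitic fluid and inoculated ip. Test agent given ip as a Klucel (hydroxypropylcellulose) suspension, nine daily doses starting 24 h after tumor inoculation. Acute toxicity read as toxicity-day survivors per group (out of 6), recorded on day 5. Animal weight difference T − C was also recorded. Follows NCI screening protocols.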"}, "[8]": {"tested_on": "Mus musculus", "test": "Toxicity in female BDF1 mouse allografted with mouse L1210 cells assessed as animal survival at 100 mg/kg, ip administered daily for 9 days as Klucel suspension starting 24 hrs after tumor inoculation measured on fifth day", "type": "organism-based", "set-up": "dose 100 mg/kg, route intraperitoneal", "settings": "in vivo", "in_short": "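Female BDF1 mice bearing ip ascitic L1210 inoculum got nine daily ip doses in a Klucel suspension, starting 24 h after tumor inoculation. Toxicity was scored as toxicity-day survivors out of the group, recorded on the fifth day. Animal weight difference (T − C) was also tabulated.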"}, "[9]": {"tested_on": "Mus musculus", "test": "Toxicity in female BDF1 mouse allografted with mouse P388 cells assessed as animal survival at 25 mg/kg, ip administered daily for 9 days as Klucel suspension starting 24 hrs after tumor inoculation", "type": "organism-based", "set-up": "dose 25 mg/kg, route intraperitoneal", "settings": "in vivo", "in_short": "(§3)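 P-388 leukemia ascitic fluid inoculated ip. Compound given ip as a suspension in Klucel (hydroxypropylcellulose), once daily for nine doses beginning 24 h post-inoculation. Acute toxicity assessed as toxicity-day survivors per group. Survival was followed up to 30 days, with 30-day survival counted as \"cure\". Follows NCI screening protocols.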"}, "[10]": {"tested_on": "Mus musculus", "test": "Toxicity in female BDF1 mouse allografted with mouse P388 cells assessed as animal survival at 12.5 mg/kg, ip administered daily for 9 days as Klucel suspension starting 24 hrs after tumor inoculation", "type": "organism-based", "set-up": "dose 12.5 mg/kg, route intraperitoneal", "settings": "in vivo", "in_short": "as §3"}, "[11]": {"tested_on": "P388", "test": "Antitumor activity against mouse P388 cells allografted in female CDF1 mouse assessed as disease cures by measuring 30-days host survival at 3.13 mg/kg, ip administered daily for 9 days as Klucel suspension starting 24 hrs after tumor inoculation relative to control", "type": "functional", "settings": "route intraperitoneal", "in_short": "(§4)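 P388 leukemia given as an ascitic fluid cell inoculum, ip, to mice of the strain and sex in each line. Nine daily ip doses were given in a Klucel (hydroxypropylcellulose) suspension, starting 24 h after inoculation. Read-out is median survival time as %T/C, with >125 taken as significant; a \"cure\" means 30-day survival.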"}, "[12]": {"tested_on": "P388", "test": "Antitumor activity against mouse P388 cells allografted in female BDF1 mouse assessed as disease cures by measuring 30-days host survival at 25 mg/kg, ip administered daily for 9 days as Klucel suspension starting 24 hrs after tumor inoculation relative to control", "type": "functional", "settings": "route intraperitoneal", "in_short": "as §4"}, "[13]": {"tested_on": "P388", "test": "Antitumor activity against mouse P388 cells allografted in female BDF1 mouse assessed as disease cures by measuring 30-days host survival at 12.5 mg/kg, ip administered daily for 9 days as Klucel suspension starting 24 hrs after tumor inoculation relative to control", "type": "functional", "settings": "route intraperitoneal", "in_short": "as §4"}, "[14]": {"tested_on": "Mus musculus", "test": "Toxicity in female CDF1 mouse allografted with mouse P388 cells assessed as animal survival at 50 mg/kg, ip administered daily for 9 days as Klucel suspension starting 24 hrs after tumor inoculation", "type": "organism-based", "set-up": "dose 50 mg/kg, route intraperitoneal", "settings": "in vivo", "in_short": "as §3"}, "[15]": {"tested_on": "Mus musculus", "test": "Toxicity in female CDF1 mouse allografted with mouse P388 cells assessed as animal survival at 6.25 mg/kg, ip administered daily for 9 days as Klucel suspension starting 24 hrs after tumor inoculation", "type": "organism-based", "set-up": "dose 6.25 mg/kg, route intraperitoneal", "settings": "in vivo", "in_short": "as §3"}, "[16]": {"tested_on": "Mus musculus", "test": "Toxicity in female CDF1 mouse allografted with mouse P388 cells assessed as animal survival at 3.13 mg/kg, ip administered daily for 9 days as Klucel suspension starting 24 hrs after tumor inoculation", "type": "organism-based", "set-up": "dose 3.13 mg/kg, route intraperitoneal", "settings": "in vivo", "in_short": "as §3"}, "[17]": {"tested_on": "P388", "test": "Antitumor activity against mouse P388 cells allografted in female CDF1 mouse assessed as change in body weight at 3.13 mg/kg, ip administered daily for 9 days as Klucel suspension starting 24 hrs after tumor inoculation", "type": "functional", "settings": "route intraperitoneal", "in_short": "(§5)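 Ascitic fluid carrying P388 cells was inoculated ip. Compound was given ip in nine daily doses, starting 24 h after inoculation, in Klucel (hydroxypropylcellulose) suspension or in saline with Tween-80. Body-weight difference (treated minus control) was recorded on day 5. Survival was scored as %T/C of median survival time, and 30-day survival counted as cure.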"}, "[18]": {"tested_on": "P388", "test": "Antitumor activity against mouse P388 cells allografted in female CDF1 mouse assessed as change in body weight at 6.25 mg/kg, ip administered daily for 9 days as Klucel suspension starting 24 hrs after tumor inoculation", "type": "functional", "settings": "route intraperitoneal", "in_short": "as §5"}, "[19]": {"tested_on": "P388", "test": "Antitumor activity against mouse P388 cells allografted in female CDF1 mouse assessed as change in body weight at 50 mg/kg, ip administered daily for 9 days as Klucel suspension starting 24 hrs after tumor inoculation", "type": "functional", "settings": "route intraperitoneal", "in_short": "as §5"}, "[20]": {"tested_on": "P388", "test": "Antitumor activity against mouse P388 cells allografted in female CDF1 mouse assessed as change in body weight at 100 mg/kg, ip administered daily for 9 days as Klucel suspension starting 24 hrs after tumor inoculation", "type": "functional", "settings": "route intraperitoneal", "in_short": "as §5"}, "[21]": {"tested_on": "P388", "test": "Antitumor activity against mouse P388 cells allografted in female CDF1 mouse assessed as change in body weight at 200 mg/kg, ip administered daily for 9 days as Klucel suspension starting 24 hrs after tumor inoculation", "type": "functional", "settings": "route intraperitoneal", "in_short": "as §5"}, "[22]": {"tested_on": "P388", "test": "Antitumor activity against mouse P388 cells allografted in female BDF1 mouse assessed as change in body weight at 25 mg/kg, ip administered daily for 9 days as Klucel suspension starting 24 hrs after tumor inoculation", "type": "functional", "settings": "route intraperitoneal", "in_short": "as §5"}, "[23]": {"tested_on": "P388", "test": "Antitumor activity against mouse P388 cells allografted in female BDF1 mouse assessed as change in body weight at 12.5 mg/kg, ip administered daily for 9 days as Klucel suspension starting 24 hrs after tumor inoculation", "type": "functional", "settings": "route intraperitoneal", "in_short": "as §5"}, "[24]": {"tested_on": "P388", "test": "Antitumor activity against mouse P388 cells allografted in female CDF1 mouse assessed as disease cures by measuring 30-days host survival at 50 mg/kg, ip administered daily for 9 days as Klucel suspension starting 24 hrs after tumor inoculation relative to control", "type": "functional", "settings": "route intraperitoneal", "in_short": "as §4"}, "[25]": {"tested_on": "P388", "test": "Antitumor activity against mouse P388 cells allografted in female CDF1 mouse assessed as disease cures by measuring 30-days host survival at 6.25 mg/kg, ip administered daily for 9 days as Klucel suspension starting 24 hrs after tumor inoculation relative to control", "type": "functional", "settings": "route intraperitoneal", "in_short": "as §4"}}}
{"smiles": "CNC(=O)OCc1c(COC(=O)NC)c(-c2ccc(Cl)cc2)n2c1CCC2", "values": [{"measurement": "EC50", "setting": "[1]", "value": 2.3, "unit": "µg/mL"}, {"measurement": "Activity", "setting": "[2]", "value": -2.6, "unit": "g"}, {"measurement": "Activity", "setting": "[3]", "value": -3.8, "unit": "g"}, {"measurement": "Activity", "setting": "[4]", "value": -2.8, "unit": "g"}, {"measurement": "T/C", "setting": "[5]", "value": 107, "unit": "%"}, {"measurement": "T/C", "setting": "[6]", "value": 112, "unit": "%"}, {"measurement": "Activity", "setting": "[7]", "value": "Toxic"}, {"measurement": "Activity", "setting": "[8]", "value": "Non-toxic"}, {"measurement": "Activity", "setting": "[9]", "value": "Non-toxic"}, {"measurement": "Activity", "setting": "[10]", "value": "Non-toxic"}, {"measurement": "T/C", "setting": "[11]", "value": 127, "unit": "%"}, {"measurement": "T/C", "setting": "[12]", "value": 135, "unit": "%"}, {"measurement": "T/C", "setting": "[13]", "value": 129, "unit": "%"}, {"measurement": "Activity", "setting": "[14]", "value": "Non-toxic"}, {"measurement": "Activity", "setting": "[15]", "value": "Non-toxic"}, {"measurement": "Activity", "setting": "[16]", "value": "Non-toxic"}, {"measurement": "Activity", "setting": "[17]", "value": -0.6, "unit": "g"}, {"measurement": "Activity", "setting": "[18]", "value": 0.2, "unit": "g"}, {"measurement": "Activity", "setting": "[19]", "value": -2.5, "unit": "g"}, {"measurement": "Activity", "setting": "[20]", "value": -0.9, "unit": "g"}, {"measurement": "Activity", "setting": "[21]", "value": 0.5, "unit": "g"}, {"measurement": "Activity", "setting": "[22]", "value": -0.8, "unit": "g"}, {"measurement": "Activity", "setting": "[23]", "value": -0.2, "unit": "g"}, {"measurement": "T/C", "setting": "[24]", "value": 104, "unit": "%"}, {"measurement": "T/C", "setting": "[25]", "value": 150, "unit": "%"}]}
